Experimental data published in ChEMBL document CHEMBL3994627, “Positional isomers of bispyridine benzene derivatives induce efficacy changes on mGlu5 negative allosteric modulation” (Eur J Med Chem, 2017).

Key:
[1] = molecular target: Metabotropic glutamate receptor 5 (Rattus norvegicus) (UniProt P31424); test: Negative allosteric modulation of rat N-terminal HA-tagged mGlu5 receptor expressed in HEK293 cells co-expressing N-terminal HA-tagged EAAC1 assessed as inhibition of quisqualate-induced inositol phosphate accumulation by measuring difference in efficacy between dark condition and violet light illumination after 30 mins by HTRF assay; assay type: functional, cell-based; set-up: scale not given: the % may be the effect or the level left
Sequence of Metabotropic glutamate receptor 5 (Rattus norvegicus) (P31424 21-1203 limits assumed): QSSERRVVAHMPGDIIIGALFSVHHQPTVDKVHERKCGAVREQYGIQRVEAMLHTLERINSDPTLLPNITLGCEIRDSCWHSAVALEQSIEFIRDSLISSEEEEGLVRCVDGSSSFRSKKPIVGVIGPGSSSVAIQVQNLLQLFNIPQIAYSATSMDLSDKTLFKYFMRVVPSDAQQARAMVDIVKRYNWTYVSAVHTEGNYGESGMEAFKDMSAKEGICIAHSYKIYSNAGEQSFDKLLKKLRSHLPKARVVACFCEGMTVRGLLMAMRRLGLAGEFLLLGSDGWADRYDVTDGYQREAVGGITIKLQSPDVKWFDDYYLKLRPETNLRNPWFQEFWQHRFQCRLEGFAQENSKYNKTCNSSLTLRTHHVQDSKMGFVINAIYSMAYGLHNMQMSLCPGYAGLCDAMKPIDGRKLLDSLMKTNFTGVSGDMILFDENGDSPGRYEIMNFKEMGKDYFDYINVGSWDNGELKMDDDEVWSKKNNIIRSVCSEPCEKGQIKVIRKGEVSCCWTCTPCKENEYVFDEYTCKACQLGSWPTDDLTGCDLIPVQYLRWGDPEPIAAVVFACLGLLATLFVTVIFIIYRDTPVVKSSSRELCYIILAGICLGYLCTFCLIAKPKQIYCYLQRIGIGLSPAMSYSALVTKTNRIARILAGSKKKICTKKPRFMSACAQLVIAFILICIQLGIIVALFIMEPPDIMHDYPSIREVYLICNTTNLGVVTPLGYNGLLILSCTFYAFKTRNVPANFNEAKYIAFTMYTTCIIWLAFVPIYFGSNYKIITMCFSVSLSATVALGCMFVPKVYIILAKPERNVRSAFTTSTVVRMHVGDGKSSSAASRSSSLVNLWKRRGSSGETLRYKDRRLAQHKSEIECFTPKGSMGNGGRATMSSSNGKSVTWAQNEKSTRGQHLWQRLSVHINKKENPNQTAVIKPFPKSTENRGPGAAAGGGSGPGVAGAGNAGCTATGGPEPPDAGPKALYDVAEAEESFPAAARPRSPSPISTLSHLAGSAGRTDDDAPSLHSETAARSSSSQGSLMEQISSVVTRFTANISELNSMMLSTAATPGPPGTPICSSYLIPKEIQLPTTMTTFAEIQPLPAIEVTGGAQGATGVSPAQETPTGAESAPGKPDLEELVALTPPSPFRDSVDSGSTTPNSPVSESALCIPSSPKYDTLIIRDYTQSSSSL
Method in brief: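 Quisqualate (100 nM) and compound were applied for 30 min at 37°C to HEK293 cells expressing rat HA-mGlu5 and EAAC1. Wells sat over an LED plate 2–3 cm away: foil-covered wells stayed dark, the rest got continuous 380 nm light. Cells were washed once before lysis, then IP-One HTRF was read. Value is the efficacy difference (%), dark minus violet.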

[2] = molecular target: Metabotropic glutamate receptor 5 (Rattus norvegicus, UniProt P31424); test: Negative allosteric modulation of rat N-terminal HA-tagged mGlu5 receptor expressed in HEK293 cells co-expressing N-terminal HA-tagged EAAC1 assessed as inhibition of quisqualate-induced inositol phosphate accumulation after 30 mins by HTRF assay; assay type: functional, cell-based
Sequence of Metabotropic glutamate receptor 5 (Rattus norvegicus, UniProt P31424) (P31424 whole entry): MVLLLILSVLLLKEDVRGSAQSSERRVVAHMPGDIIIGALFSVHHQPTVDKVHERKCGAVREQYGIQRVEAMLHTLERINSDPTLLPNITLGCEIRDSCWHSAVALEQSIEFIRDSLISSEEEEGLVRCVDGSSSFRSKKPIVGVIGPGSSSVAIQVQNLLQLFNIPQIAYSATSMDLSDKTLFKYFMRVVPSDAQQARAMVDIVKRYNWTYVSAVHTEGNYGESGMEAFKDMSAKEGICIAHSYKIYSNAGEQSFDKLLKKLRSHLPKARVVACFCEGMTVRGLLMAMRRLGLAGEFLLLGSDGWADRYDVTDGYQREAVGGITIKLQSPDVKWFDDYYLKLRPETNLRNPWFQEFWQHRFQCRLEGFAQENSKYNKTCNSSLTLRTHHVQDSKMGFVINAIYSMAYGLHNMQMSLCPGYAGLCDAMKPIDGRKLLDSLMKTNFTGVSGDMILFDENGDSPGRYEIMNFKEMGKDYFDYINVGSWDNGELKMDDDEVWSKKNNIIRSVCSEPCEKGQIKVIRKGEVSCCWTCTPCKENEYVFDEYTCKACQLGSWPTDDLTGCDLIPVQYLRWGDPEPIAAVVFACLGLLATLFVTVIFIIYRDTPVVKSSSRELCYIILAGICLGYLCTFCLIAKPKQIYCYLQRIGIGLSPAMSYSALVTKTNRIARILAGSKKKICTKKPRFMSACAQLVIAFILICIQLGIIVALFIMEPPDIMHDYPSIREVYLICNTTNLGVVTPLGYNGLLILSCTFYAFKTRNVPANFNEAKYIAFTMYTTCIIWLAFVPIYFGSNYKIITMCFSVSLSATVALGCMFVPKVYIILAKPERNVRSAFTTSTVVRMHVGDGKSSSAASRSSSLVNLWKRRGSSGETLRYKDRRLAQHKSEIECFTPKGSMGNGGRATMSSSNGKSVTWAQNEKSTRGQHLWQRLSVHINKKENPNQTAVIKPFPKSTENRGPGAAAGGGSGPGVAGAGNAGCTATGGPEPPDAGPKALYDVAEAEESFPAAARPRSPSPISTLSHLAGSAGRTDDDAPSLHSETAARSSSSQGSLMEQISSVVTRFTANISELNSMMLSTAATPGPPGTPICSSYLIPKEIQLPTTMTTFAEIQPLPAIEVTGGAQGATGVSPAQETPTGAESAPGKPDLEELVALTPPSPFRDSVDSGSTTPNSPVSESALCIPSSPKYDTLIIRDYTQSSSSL
Method in brief: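 Rat mGlu5 (N-terminal HA tag) and EAAC1 were co-transfected into HEK293 cells by electroporation and seeded at 1.5 × 10^5 cells/well. Medium was changed to glutamate-free DMEM at least 4 h before the run. Next day, cells got 100 nM quisqualate plus compound for 30 min at 37°C, 5% CO2, then were washed once. IP accumulation was read by IP-One HTRF. Dose-response used ≥3 independent replicates.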

[3] = molecular target: Metabotropic glutamate receptor 5 (Rattus norvegicus) (UniProt P31424); test: Negative allosteric modulation of rat N-terminal HA-tagged mGlu5 receptor expressed in HEK293 cells co-expressing N-terminal HA-tagged EAAC1 assessed as inhibition of quisqualate-induced inositol phosphate accumulation after 30 mins by HTRF assay relative to fenobam; assay type: functional, cell-based
Method in brief: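 Dose-response was run in HEK293 cells expressing rat HA-mGlu5 and EAAC1, under 100 nM quisqualate with compound for 30 min at 37°C, in dark conditions. IP-One HTRF read-out. Efficacy was taken from the bottom of the dose-response curve and normalised between 0% and 100% of the fenobam response.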

[4] = molecular target: Metabotropic glutamate receptor 5 (Rattus norvegicus) (UniProt P31424); test: Ratio of IC50 for negative allosteric modulation of rat N-terminal HA-tagged mGlu5 receptor expressed in HEK293 cells under dark condition to IC50 for negative allosteric modulation of rat N-terminal HA-tagged mGlu5 receptor expressed in HEK293 cells under violet light illumination; assay type: cell-based
Method in brief: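 HEK293 cells expressing rat HA-mGlu5 and EAAC1 were stimulated with 100 nM quisqualate plus compound for 30 min at 37°C. Part of each plate was kept dark under foil; the rest was lit continuously at 380 nm from an LED plate. After a single wash, IP was measured by HTRF. Value is IC50 (dark) divided by IC50 (violet). Curves used ≥3 independent replicates.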

[5] = molecular target: Metabotropic glutamate receptor 5 (Homo sapiens, UniProt P41594); test: Negative allosteric modulation of mGlu5 receptor (unknown origin)
Sequence of Metabotropic glutamate receptor 5 (Homo sapiens, UniProt P41594) (P41594 whole entry): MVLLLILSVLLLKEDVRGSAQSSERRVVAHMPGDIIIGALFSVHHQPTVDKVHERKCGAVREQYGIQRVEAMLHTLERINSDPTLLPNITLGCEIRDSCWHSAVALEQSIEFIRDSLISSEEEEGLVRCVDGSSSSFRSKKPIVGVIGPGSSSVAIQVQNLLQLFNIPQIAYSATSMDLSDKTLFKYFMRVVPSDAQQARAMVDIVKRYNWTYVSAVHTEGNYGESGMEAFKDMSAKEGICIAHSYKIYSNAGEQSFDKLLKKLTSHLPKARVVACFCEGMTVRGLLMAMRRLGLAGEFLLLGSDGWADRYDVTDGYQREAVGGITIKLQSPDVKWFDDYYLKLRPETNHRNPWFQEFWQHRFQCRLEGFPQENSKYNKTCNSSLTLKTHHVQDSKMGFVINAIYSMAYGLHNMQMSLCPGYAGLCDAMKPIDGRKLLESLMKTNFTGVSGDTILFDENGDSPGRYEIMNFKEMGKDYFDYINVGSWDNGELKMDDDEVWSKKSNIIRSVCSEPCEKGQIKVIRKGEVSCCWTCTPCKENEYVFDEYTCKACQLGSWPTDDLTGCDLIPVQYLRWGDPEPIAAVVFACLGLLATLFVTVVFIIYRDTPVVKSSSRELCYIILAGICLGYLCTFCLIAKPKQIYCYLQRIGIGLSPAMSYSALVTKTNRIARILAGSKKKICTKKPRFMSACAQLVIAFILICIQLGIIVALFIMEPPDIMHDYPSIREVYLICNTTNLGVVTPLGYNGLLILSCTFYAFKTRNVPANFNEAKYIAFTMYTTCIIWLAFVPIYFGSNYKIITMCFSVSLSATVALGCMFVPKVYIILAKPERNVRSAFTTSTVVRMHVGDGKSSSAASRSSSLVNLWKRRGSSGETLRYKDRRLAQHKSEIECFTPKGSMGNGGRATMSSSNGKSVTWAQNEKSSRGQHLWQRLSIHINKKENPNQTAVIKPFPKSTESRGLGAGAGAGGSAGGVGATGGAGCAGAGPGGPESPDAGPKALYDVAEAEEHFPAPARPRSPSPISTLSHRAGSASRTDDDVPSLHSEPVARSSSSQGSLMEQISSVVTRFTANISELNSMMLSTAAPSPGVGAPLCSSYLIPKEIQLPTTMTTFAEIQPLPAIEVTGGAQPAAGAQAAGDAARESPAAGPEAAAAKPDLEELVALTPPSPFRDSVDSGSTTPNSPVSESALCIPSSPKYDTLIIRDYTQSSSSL

Activity [1] [%]	IC50 [2] [nM]	Efficacy [3] [%]	Ratio IC50 [4]	IC50 [5] [nM]	SMILES
-1	6130	19	1.2		c1ccc(/N=N/c2ccc(/N=N/c3ccccn3)cc2)nc1
9	960	115	1.3		C(#Cc1ccccn1)c1cccc(/N=N/c2ccccn2)c1
				17	Cc1cc(C)c(N)c(C#Cc2cccc(F)c2)n1 [RASEGLURANT]
15	4920	114	2.2		c1ccc(/N=N/c2cccc(/N=N/c3ccccn3)c2)nc1
15	3090	35	2.9		C(#Cc1ccccn1)c1ccc(/N=N\c2ccccn2)cc1
	430	114			C(#Cc1ccccn1)c1cccc(C#Cc2ccccn2)c1
	1210	42			C(#Cc1ccccn1)c1ccc(C#Cc2ccccn2)cc1
